TDP2 absorb: blocks human TDP2 phosphodiesterase activity | O95551 | recombinant TDP2, T5PNP hydrolysis, p-nitrophenol absorbance 415 nm | inhibition, % at 12.8 µM | 0.34% of 370,000 active | AID 720702;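 active means inhibition above the mean of all tested compounds plus 3 SD, set per campaign, cut at about 25% in these data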;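 further: 0% = DMSO with enzyme and 100% = buffer with substrate but no TDP2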
Target sequence (O95551 whole entry, looked up): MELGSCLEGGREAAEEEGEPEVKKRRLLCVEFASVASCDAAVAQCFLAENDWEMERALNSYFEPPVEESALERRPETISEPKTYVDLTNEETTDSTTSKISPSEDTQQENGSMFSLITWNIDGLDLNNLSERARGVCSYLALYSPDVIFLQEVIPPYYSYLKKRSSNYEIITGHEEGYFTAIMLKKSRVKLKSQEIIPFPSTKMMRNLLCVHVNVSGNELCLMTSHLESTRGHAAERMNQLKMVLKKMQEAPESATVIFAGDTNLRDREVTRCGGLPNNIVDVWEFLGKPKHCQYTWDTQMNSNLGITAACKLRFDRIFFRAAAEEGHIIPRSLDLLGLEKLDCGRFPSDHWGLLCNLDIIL
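Test system: Human TDP2 enzyme | Reagent: 5 mM T5PNP | Compound dosing: 12.8 µM single point, 1% DMSO | Incubation: Enzyme reaction with compound for 2 h at 37 °C | Technique: p-Nitrophenol epi absorbance | Read-out: % inhibition relative to enzyme-containing and enzyme-free wells | Benchmarks: High control without enzyme, low control DMSO plus TDP2 | Replicates: Singlicate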
UHRF1 MBD2 ctr: UHRF1 methyl-DNA binding inhibition. Q96T88. UHRF1 binding to methylated oligo, TR-FRET. inhibition, % at 4.4 µM. 0.75% of 370,000 active. AID 687016; in the data active means inhibition above about 21%;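 further: UHRF1 SRA domain binding a hemimethylated CpG hairpin DNA probe; 0% = median of test compound wells and 100% = reference inhibitor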
Rin1 Abl inh: human Rin1-Abl interaction inhibition; inhibition, % at 7.35 µM; 0.4% of 360,000 active; P00519+Q13671; TR-FRET Rin1/Abl binding, biochemical; AID 588664; in the data active means inhibition above about 5%, passing the limit was not always enough
MBD2 inh: inhibitors of human MBD2 binding to methylated oligonucleotide; Q9UBB5; TR-FRET; inhibition, % at 4.4 µM; 0.31% of 370,000 active; in the data active means inhibition above about 13%
LEDGF integ inh: blocks HIV-1 LEDGF/p75-dependent DNA integration | TR-FRET IN-LEDGF/p75 DNA integration, Eu/Cy5 | inhibition, % at 3.7 µM | 0.64% of 370,000 active | AID 743269;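 active means inhibition above the screen-wide mean plus 3 SD, cut at about 13% in these data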;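 further: signal is the Cy5 over europium emission ratio at 671 and 618 nm; 0% = plate median of compound wells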
* marks the source's active call; other numbers are inactive results; . = not tested or not shown. Hits are enriched below; roughly 1.9% of the tested compounds scored in any of these assays.

SMILES	TDP2 absorb	UHRF1 MBD2 ctr	Rin1 Abl inh	MBD2 inh	LEDGF integ inh
CC(=O)N1CC2(CC(c3ccccc3F)=NO2)CN1c1ccc(Cl)cc1 (configuration not stated)	1	22*	-2	8	0
Cc1ccc(S(=O)(=O)NC(=O)Nc2ccc(N(C)C)cc2)cc1	11	4	1	-2	26*
O=C(COC(=O)c1ccc([N+](=O)[O-])o1)Nc1nc2ccccc2s1	2	29*	-1	-1	1
Cc1ccc(S(=O)(=O)N2CC[C@@]3(Cc4ccccc4)Cc4ccccc4C[C@@H]23)cc1	-2	1	.	2	-7
CCc1ccc(-n2c(=O)c3ccccc3n3c(=S)[nH]nc23)cc1	3	-1	0	-5	1
CC(C)C[C@@H](CNCC(=O)[C@H](Cc1c[nH]c2ccccc12)NC(=O)c1[nH]cnc1C(=O)N[C@@H](C)CN)NC(=O)c1nc[nH]c1C(=O)N[C@@H](Cc1ccccc1)C(=O)O	16	21*	-1	12	-1
Cc1ccc(N(C)S(=O)(=O)c2ccc(-c3cnc(C4CC4)o3)cc2)cc1	10	23*	7	5	1
COC(=O)[C@]1(C)N[C@H](CN(C)S(=O)(=O)c2ccc(OC)cc2)[C@@H]2C(=O)N(C)C(=O)[C@@H]21	-17	2	-5	-4	10
O=C(CSc1nnc(-c2ccc(F)cc2)o1)NC1CCCCC1	4	35*	4	4	-4
O=C(CNC(=O)Cc1ccccc1)N=Nc1c(O)[nH]c2ccccc12	-5	-5	-1	-10	-3
CCCc1nc2c(C)cc(Br)cn2c1Cc1cccc(Cl)c1	2	24*	.	9	0
CC1(C)CC(=O)N(CC(=O)N2CCN(c3cccc(Cl)c3Cl)CC2)c2ccccc2S1(=O)=O	5	0	.	-5	0
C=CCN1C(=O)[C@@H](CC(=O)NCc2ccccc2)[C@]2(C(=O)OC)CCCCC=C12	-4	3	.	2	4
CC(=O)N1c2cc(S(=O)(=O)Nc3c(C)n(C)n(-c4ccccc4)c3=O)c(Br)cc2CC1C (configuration not stated)	4	-5	.	1	-2
CCC(C)N(C(=O)CNc1nnnn1-c1ccccc1)C(C)CC (configuration not stated)	5	-1	.	0	-6
COc1ccc2cc(C(=O)Nc3ccc(Cl)cc3)sc(=O)c2c1OC	-12	1	0	-3	6
COC(=O)c1cc(S(=O)(=O)N2CCN(c3cccc(C(F)(F)F)c3)CC2)cn1C	2	-2	.	-5	-1
CN(c1cccc(NC(=O)CCSc2ccccc2)c1)S(C)(=O)=O	0	-5	1	-4	2
CCOC(=O)SC1=N/C(=C\c2ccc(N(C)C)cc2)C(=O)S1	5	-2	-3	-3	-5
Cc1ccc(Cc2c(-c3ccc(C#N)cc3)nc3ccc(Br)cn23)cc1	-1	22*	-8	11	1
CC(C)C[C@@H]1COc2cc(Br)ccc2S(=O)(=O)N1Cc1cn(Cc2ccc(Cl)cc2)nn1	-6	-1	.	-3	2
Cc1cccc(OC[C@@H](O)CN2CCC(C(O)(c3ccccc3)c3ccccc3)CC2)c1	-2	1	.	-2	-4
Cc1ccc(S(=O)(=O)N2CCCCC2)cc1C(=O)OCC(=O)NC(=O)NC12CC3CC(CC(C3)C1)C2	-4	45*	-2	-5	1
Nc1nc2ncc(C(=O)c3cc(F)ccc3O)cc2s1	17	22*	-3	7	-3
O=C(CSc1nc2ccccc2n1CCc1ccccc1)c1ccc(O)c(O)c1	-10	57*	0	26*	32*
SMILES	TDP2 absorb	UHRF1 MBD2 ctr	Rin1 Abl inh	MBD2 inh	LEDGF integ inh
CCn1c2ccccc2c2cc(NC(=O)COC(=O)c3ccc(F)cc3F)ccc21	3	0	.	-3	-3
COC(=O)[C@H]1C[C@@]2(O)CN(S(=O)(=O)c3ccc(C)cc3)C[C@@]2(OC(=O)NC2CCCC2)C[C@H]1C(=O)OC	-9	24*	-6	13	3
O=C(NC1CCCCC1)C(c1ccc2ncccc2c1)N(Cc1ccc2c(c1)OCO2)C(=O)c1cccs1 (configuration not stated)	-6	-3	2	-2	-1
O=C(COC(=O)/C=C/C(=O)N1CCN(c2ccccc2)CC1)NCc1ccc(F)cc1	-6	64*	-1	-2	-4
CCCCn1c(N)c(N(CCOC)C(=O)C2CCN(S(=O)(=O)c3ccc(Cl)cc3)CC2)c(=O)[nH]c1=O	2	24*	-1	7	3
COc1cc2c[n+](C)c3c4ccccc4ccc3c2cc1OC	-1	-5	-4	66*	4

Assay outcomes (PubChem BioAssay)
